The record followed here is ChEMBL document CHEMBL1132490, “Improving the nicotinic pharmacophore with a series of (Isoxazole)methylene-1-azacyclic compounds: synthesis, structure-activity relationship, and molecular modeling” (J Med Chem, 1999).

For experiment [1], the target named is Muscarinic acetylcholine receptor. The experiment can be described thus: In vitro displacement of [3H]oxotremorine-M from muscarinic acetylcholine receptor in rat brain cortex. It counts as tissue-based. On the technique in general: Loss of bound radioactivity is the signal in a displacement assay; it reports binding, not function.
The target in experiment [2] is Neuronal acetylcholine receptor. The experiment can be described thus: In vitro displacement of [3H]methylcarbamylcholine from nicotinic acetylcholine receptor in rat brain cortex. It counts as tissue-based. The essentials: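 Male Mol:WIST rat cerebral cortex (fresh or frozen), homogenised in 50 mM Tris-HCl pH 7.4 with 120 mM NaCl, 5 mM KCl, 2 mM CaCl2, 1 mM MgCl2, spun 40000g 10 min; pellet resuspended. Incubated with [3H]MCC (2 nM final) and test salt, 60 min at 0 °C; GF/B filtration (0.5% PEI), scintillation counting. IC50 by nonlinear regression.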

As usually defined, the IC50 is the concentration needed to halve the response being measured. Higher therefore signals a need for much substance. In turn, `Clc1ccc(C2CC3CCC2N3)cn1` (racemic) [EPIBATIDINE] registered an IC50 in experiment [1] above 1 nM.

On to `Cc1cc(/C=C2\CN3CCC2CC3)on1`, for which the IC50 in experiment [1] was 658 nM; in experiment [2], 3.9 nM.

As to `Cc1cc(/C=C2\CCCNC2)on1`, the IC50 is 6950 nM in experiment [1] and above 1000 nM in experiment [2].

For the compound `Cc1cc(/C=C2\CN3CCCC2C3)on1` (configuration not stated), the IC50 in experiment [1] came out at 898 nM; in experiment [2], 130 nM.

Regarding `Cc1cc(/C=C2/CCCNC2)on1`, the IC50 is 7220 nM in experiment [1] and 87 nM in experiment [2].

Regarding `CC(C)c1cc(/C=C2\CN3CCC2CC3)on1`, the IC50 in experiment [1] turned out to be 911 nM; in experiment [2], 107 nM.

For `Cc1cc(/C=C2\CCCN(C)C2)on1`, the IC50 in experiment [1] is 9540 nM; in experiment [2] it was above 1000 nM.

`C(=C1/CN2CCC1CC2)/c1ccno1`: the IC50 is 312 nM in experiment [1] and 1.65 nM in experiment [2].

In the case of `Cc1cnoc1/C=C1\CN2CCC1C2` (configuration not stated), the IC50 in experiment [1] is 19 nM; in experiment [2] it was 0.32 nM.

`CCc1cc(/C=C2\CN3CCC2CC3)on1`: the IC50 in experiment [1] was 566 nM; in experiment [2], 100 nM.

As for `Cc1cc(/C=C2/CN3CCC2C3)on1` (configuration not stated), the figures for the IC50 in experiment [1] and in experiment [2] were 1020 nM and 23 nM, respectively.

Consider `CC(C)c1cc(/C=C2/CN3CCC2CC3)on1`, for which the figures for the IC50 in experiment [1] and in experiment [2] were 2280 nM and above 1000 nM, respectively.

`CCCc1cc(/C=C2/CN3CCC2CC3)on1`: the results for the IC50 in experiment [1] and in experiment [2] were 1930 nM and above 1000 nM, respectively.

In the case of `Cc1cc(/C=C2\CN3CCC2C3)on1` (configuration not stated), the IC50 in experiment [1] worked out at 276 nM; in experiment [2], 29 nM.

Turning to `Cc1cc(/C=C2/CCCN(C)C2)on1`, the IC50 in experiment [1] is 5760 nM; in experiment [2], above 1000 nM.

For the compound `Cc1cc(/C=C2/CN3CCC2CC3)on1`, the values for the IC50 in experiment [1] and in experiment [2] were 1810 nM and 504 nM, respectively.

`Cc1cc(/C=C2\CCN(C)C2)on1`: the results for the IC50 in experiment [1] and in experiment [2] were 15700 nM and above 1000 nM, respectively.

For `Cc1cnoc1/C=C1\CN2CCC1CC2`, the IC50 in experiment [1] came out at 418 nM; in experiment [2] it was 3.2 nM.

In the case of `C/C(=C1/CN2CCC1CC2)c1cc(C)no1`, the IC50 in experiment [1] came to 2263 nM; in experiment [2] it was 715 nM.

With `Cc1cc(/C(F)=C2\CN3CCC2CC3)on1`, the figures for the IC50 in experiment [1] and in experiment [2] were 1450 nM and 255 nM, respectively.

On to `COCc1cc(/C=C2\CN3CCC2CC3)on1`, for which the IC50 in experiment [1] came to 1470 nM; in experiment [2], 218 nM.

In the case of `CCCc1cc(/C=C2\CN3CCC2CC3)on1`, the IC50 came to 852 nM in experiment [1] and 167 nM in experiment [2].

For the compound `Cc1noc(/C=C2/CN3CCC2CC3)c1C`, the results for the IC50 in experiment [1] and in experiment [2] were 373 nM and above 1000 nM, respectively.

As to `Cc1cc(C=C2CNC2)on1`, the IC50 in experiment [1] is 19300 nM; in experiment [2] it was above 1000 nM.

For `Cc1cc(/C=C2/CCNC2)on1`, the IC50 in experiment [1] is 3290 nM; in experiment [2], above 1000 nM.

On to `Cc1cc(/C=C2/CN3CCCC2C3)on1` (configuration not stated), for which the figures for the IC50 in experiment [1] and in experiment [2] were 1570 nM and 53 nM, respectively.

For the compound `CCc1cc(/C=C2/CN3CCC2CC3)on1`, the results for the IC50 in experiment [1] and in experiment [2] were 867 nM and above 1000 nM, respectively.

As for `Cc1cc(/C=C2/CCN(C)C2)on1`, the IC50 came out at 4420 nM in experiment [1] and 783 nM in experiment [2].

On to `COCc1cc(/C=C2/CN3CCC2CC3)on1`, for which the IC50 is 4000 nM in experiment [1] and above 1000 nM in experiment [2].
